Measurements of several laboratories.
Protocols differ between the studies behind these lines.
Target: Mitogen-activated protein kinase kinase kinase kinase 1 (MAP4K1, Homo sapiens, UniProt Q92918)

Compound	effect on	method	tested at	remaining binding [%]
C[C@@H](c1ccc(-n2cnc3c(N)ncnc32)cc1)N1CCc2nn(C)c(Cc3ccccc3)c2C1=O	binding	competition with immobilised ligand	0.1 µM	100
Cc1cc(-n2nc(Cc3cc(F)cc(C(F)(F)F)c3)nc2C)ccc1C(N)=O	cell-free assay	competition with immobilised ligand	1 µM	100
COc1cnc(Nc2cccc(S(N)(=O)=O)c2)nc1N1CCN(c2ccccc2)C(=O)C1	binding	competition with immobilised ligand	1 µM	87
C[C@@H]1CCN(c2nccc(-c3cnn4ncccc34)n2)C1	binding	–	1 µM	100
CCOCCn1cc(C(=O)Nc2ccc(-n3nc(-c4cccnc4)cc3C(F)(F)F)cn2)ccc1=O	cell-free assay	competition with immobilised ligand	1 µM	81
c1cncc(-c2cccc(Nc3nccc(NC4CCCCC4)n3)c2)c1	binding	competition with immobilised ligand	10 µM	39
O=C(NCCCN1CCOCC1)c1ccc(Nc2ncc(Cl)c(-c3ccc(Cl)s3)n2)cc1	binding	competition with immobilised ligand	1 µM	17
CC1CCCN1c1nccc(-c2cnn3ncccc23)n1 (stereo not shown)	binding	–	1 µM	100
FC(F)(F)Oc1cccc(-c2cnc3ccc(-c4ccncc4)nn23)c1	cell-free assay	competition with immobilised ligand	5 µM	68
COc1ncc2cc3ccccc3nc2c1C#N	cell-free assay	competition with immobilised ligand	5 µM	89
O=C(NCCCN1CCOCC1)c1ccc(Nc2nccc(-c3cc4ccccc4s3)n2)cc1	binding	competition with immobilised ligand	1 µM	85
CN(C)c1ncc(F)c(-c2cnn3ncccc23)n1	binding	–	1 µM	100
CN(C)C(=O)Cn1cc(-c2nc([C@@](C)(c3ccc(-c4cnc(N)nc4)cc3)C3CC3)no2)cn1	cell-free assay	competition with immobilised ligand	1 µM	100
N[C@H]1CCN(c2nccc(-c3cnn4ncccc34)n2)C1	binding	–	1 µM	100
CNC(=O)Nc1ccc2c(c1)[C@@]1(CC2)OC(=O)N(CC(=O)N(Cc2ccc(F)cc2)[C@@H](C)C(F)(F)F)C1=O	cell-free assay	competition with immobilised ligand	1 µM	90
CN(C)c1nccc(-c2cnc3ncccn23)n1	binding	–	1 µM	100
FC(F)(F)c1ccc2c(c1)nc(-c1cccnc1)n2C1CC1	cell-free assay	competition with immobilised ligand	1 µM	93
O=C(c1ccc(Nc2ncc(Cl)c(-c3cc4ccccc4s3)n2)cc1)N1CCC(N2CCCC2)CC1	binding	competition with immobilised ligand	1 µM	26
F[C@@H]1CCN(c2nccc(-c3cnn4ncccc34)n2)C1	binding	–	1 µM	100
O=C(Nc1c[nH]nc1C(=O)NC1CCNCC1)c1cc(F)cc(F)c1	binding	competition with immobilised ligand	1 µM	100
CO[C@H]1CC[C@H](CNc2ccc(S(=O)(=O)NC(=O)c3ccc(N4CCN(CC5=C(c6ccc(Cl)cc6)CC(C)(C)CC5)CC4)cc3Oc3cnc4[nH]ccc4c3)cc2[N+](=O)[O-])CC1	cell-free assay	competition with immobilised ligand	1 µM	69
Cc1cnn2ncc(-c3ccnc(N(C)C)n3)c2c1	binding	–	1 µM	99
